The RNAGym collection of RNA variant scans (doi:10.1038/s41586-018-0170-7)

B1: tRNA (parent)
chain: GUUCCGUUGGCGUAAUGGUAACGCGUCUCCCUCCUAAGGAGAAGACUGCGGGUUCGAGUCCCGUACGGAACG

Variants of: B1
Experiment: yeast fitness, log relative to wild type (ln ratio); higher = fitter; tRNA-Arg(CCU), competitive growth, 37 C, 1 M NaCl
Summary of the method: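 A combinatorial tRNA-Arg(CCU) variant library was carried on a HIS3 centromeric plasmid in BY4742 lacking the chromosomal gene, from two independent transformations. Pools grew 4 generations in SC-HIS at 30 °C, then ~6.5 generations (~26.5 h) in SC-HIS 1M NaCl at 37 °C, with three outputs per input. Variants were counted by 125 bp paired-end Illumina sequencing. Fitness is ln of each genotype's generations (OD-scaled log2 output/input frequency, inverse-variance weighted across replicates) over the wild-type's.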

| Variant | yeast fitness (ln) |
| --- | --- |
| G6U C27U C46U C66U A70U | -0.19 |
| G1A U2C | -0.00128 |
| G6A C27U C46U | -0.149 |
| U2C A43C C46U A70G | -0.00469 |
| G1A G6U A43C C66U A69G A70U | -0.452 |
| C27U A43C A69G A70G C71U | -0.142 |
| U2G G6U C27U A43C | -0.107 |
| G6U C27U A43C C46U C66A A69G A70U C71U | -0.611 |
| U2C G6U C27U A43C C46U A69G A70G C71U | -0.188 |
| G6A C27U A43C A70U C71U | -0.322 |
| G6A C27U C46U A70U | -0.144 |
| U2G G6U A43C C66U A70G C71U | -0.397 |
| U2G G6U C27U A43C A69G A70U C71U | -0.484 |
| U2C G6A A43C C46U C66A | -0.2 |
| U2C G6A C46U C66U A70G C71U | -0.00476 |
| U2C C27U A43C C66A A70G C71U | -0.111 |
| G1A G6A A43C C46U C66U C71U | -0.0152 |
| G6U C27U C46U A70U C71U | -0.214 |
| U2C G6U C66A A70G C71U | -0.0156 |
| U2G G6A A43C C46U C66U A70G C71U | -0.149 |
| U2G G6U A43C C66U C71U | -0.405 |
| U2C C27U C66U A70G | -0.0659 |
| U2G C27U A43C C66U A69G A70G C71U | -0.402 |
| U2C C46U C66U A69G | -0.224 |

| Variant | yeast fitness (ln) |
| --- | --- |
| G1A U2G G6U C27U A43C C66U A69G A70U | -0.611 |
| G1A G6U C27U A43C C46U A69G A70G | -0.346 |
| G1A G6U A43C C66A A70U | -0.411 |
| G1A G6U C27U A43C C46U A69G C71U | -0.328 |
| G6U C46U C66U A69G | -0.376 |
| G1A U2C G6A A43C C46U C66U | -0.085 |
| G1A U2C C27U C46U | -0.00588 |
| U2G G6A C27U C66U A70G C71U | -0.203 |
| U2G G6U C27U C66U A69G A70U C71U | -0.439 |
| A43C C46U C66U A70U C71U | -0.211 |
| U2C G6U | -0.00207 |
| G1A U2G G6A C27U A43C C46U A69G A70U C71U | -0.443 |
| G6A C27U A43C C66U A69G A70G | -0.374 |
| G1A A43C | -0.119 |
| U2G G6A A43C A70U C71U | -0.169 |
| U2G G6A A43C C46U A69G A70U | -0.123 |
| U2G G6A C27U C46U C66U A70G | -0.364 |
| G1A U2G C46U C66U A70U | -0.0831 |
| G6U C27U C46U A69G | -0.15 |
| U2G G6A A43C C46U C66A A69G A70G C71U | -0.212 |
| G1A U2C G6U A43C A69G A70G C71U | -0.268 |
| G1A U2G G6A C27U C46U A70G C71U | -0.244 |
| U2C G6U A43C C66A A70U C71U | -0.272 |
| G1A U2G G6U C46U C66U A69G A70G | -0.347 |

| Variant | yeast fitness (ln) |
| --- | --- |
| U2G G6U C46U C66U A69G A70G | -0.162 |
| U2G A70G | -0.0201 |
| G1A C27U A43C C46U C66U A70G | -0.226 |
| G1A U2G G6A C27U A43C C46U A69G A70G C71U | -0.424 |
| G1A C27U A43C C46U A69G A70U C71U | -0.366 |
| G1A G6A C46U C66A A69G A70G C71U | -0.151 |
| U2C C46U C66U A69G A70U | -0.0518 |
| G1A U2G A43C C66U A70G | -0.214 |
| G1A U2C G6U C27U C46U A69G A70G C71U | -0.272 |
| G6U A69G | -0.234 |
| G6U C27U C46U C66U A70G C71U | -0.245 |
| G1A U2C G6A A43C | -0.0264 |
| U2C C27U C66U A70G C71U | -0.172 |
| U2G G6A C27U A43C C46U C66U A70G | -0.143 |
| G1A U2G G6A C66A A70U | -0.0697 |
| U2G C27U A43C C46U C66A A70U | -0.0794 |
| G1A G6A C46U C66A A70G C71U | -0.128 |
| U2G G6U A43C C46U C66A A70G C71U | -0.174 |
| G1A U2G G6A A70G | -0.16 |
| U2G G6A A43C C66U A70U C71U | -0.49 |
| G1A G6A A43C C66A A70G C71U | -0.297 |
| U2G A43C C46U C66U C71U | -0.2 |
| U2G C27U C46U C66U A69G C71U | -0.312 |
| G1A U2G G6U C71U | -0.196 |

| Variant | yeast fitness (ln) |
| --- | --- |
| G1A U2G C27U A43C C66U A69G A70G C71U | -0.294 |
| G1A U2G G6U C27U C46U C66U A69G A70G C71U | -0.339 |
| G1A U2C G6A C66U A69G A70G | -0.0913 |
| U2G G6A A43C C66A A70G | -0.187 |
| G1A C66A | 0.0139 |
| U2C C46U C66U A70U C71U | -0.155 |
| U2G A43C C46U A69G C71U | -0.107 |
| G1A U2G G6U A43C C46U C66A A70U C71U | -0.0885 |
| G1A U2G G6U A43C C46U C66A C71U | -0.234 |
| G1A G6U C27U A43C C66U A69G A70G C71U | -0.497 |
| G1A G6U C46U C66A C71U | 0.0017 |
| G1A U2G G6A C27U C66U C71U | -0.344 |
| G1A C46U C66A A70U | -0.0792 |
| U2G G6U C27U A43C A70G | -0.232 |
| G1A U2G C46U C66U A69G A70U C71U | -0.321 |
| G1A U2G A43C C46U C66U A69G A70G | -0.254 |
| G1A U2C G6U C27U C66A A70G C71U | -0.0489 |
| U2C G6A C27U A70G C71U | -0.282 |
| U2G G6U C27U C46U C66U | -0.147 |
| G1A G6U C27U A43C C66U A69G A70G | -0.51 |
| G1A G6A C27U | -0.134 |
| G1A G6A C27U C46U A70U | -0.164 |
| U2C G6A C27U C46U A70U C71U | -0.123 |
| U2C G6A A43C A69G C71U | -0.179 |

| Variant | yeast fitness (ln) |
| --- | --- |
| U2G G6A C27U C66A A70U | -0.126 |
| G1A G6A C27U C46U | -0.143 |
| C27U A43C C66A A69G A70U | -0.289 |
| U2G G6U C27U C66A A70G | -0.243 |
| U2G G6U C27U C66A A70U | -0.0251 |
| C46U C66U A70U | -0.103 |
| U2C C46U C71U | -0.069 |
| G1A U2G C66U A70U C71U | -0.486 |
| G1A G6U C27U C46U C66U A70G C71U | -0.302 |
| G1A G6U C27U C71U | -0.251 |
| G1A C46U C66A C71U | -0.243 |
| G1A U2G C27U C46U C66A A69G A70U | -0.191 |
| G1A G6U A43C C46U C66U | -0.286 |
| G1A U2G G6A C27U C46U C66A A70U | -0.187 |
| U2G G6A C27U A43C | -0.0726 |
| U2C C27U C66U A69G C71U | -0.303 |
| G6A C27U C46U C66U A69G A70U | -0.196 |
| U2G C27U A43C C46U A69G A70G | -0.114 |
| G1A U2G G6U C66U A70G | -0.199 |
| G6A C27U C46U C66A A70U | -0.102 |
| G1A U2G C27U C66U A69G A70G | -0.26 |
| G1A U2C C27U C66U C71U | -0.33 |
| G1A U2C G6A A69G A70G C71U | -0.187 |
| G1A G6U C46U C66U A69G A70G C71U | -0.216 |

| Variant | yeast fitness (ln) |
| --- | --- |
| G1A U2G G6U C27U A43C C66U A70G | -0.4 |
| G1A U2G G6U C66U A69G A70G C71U | -0.529 |
| U2C G6A C27U C46U A69G A70G | -0.236 |
| U2C G6A C27U A43C C46U C66U A69G A70G | -0.0296 |
| U2C C46U C66U A70G C71U | -0.00524 |
| G1A U2C A69G A70U | -0.00637 |
| U2G G6U A43C C46U C66U A70U | -0.263 |
| U2G G6U A43C C46U C66U A70G | -0.185 |
| U2G G6A C27U A43C A69G C71U | -0.391 |
| G1A U2C G6U A43C C46U A70U C71U | -0.144 |
| G1A U2G G6A C27U C46U C66U A70G C71U | -0.243 |
| G6A C46U C66U A70U C71U | -0.423 |
| U2G G6U C46U A69G A70U | -0.402 |
| G1A U2C G6A C27U A43C C66U A69G A70G C71U | -0.255 |
| G1A C27U A43C C46U A69G C71U | -0.109 |
| U2C G6U C27U C46U C66A A70G C71U | -0.0247 |
| G1A U2G G6A C27U A43C A69G A70G | -0.341 |
| G1A U2G C27U A43C C46U C66U | -0.231 |
| U2C G6U C27U A43C C66U | -0.0999 |
| U2G A43C A69G A70U C71U | -0.382 |
| G1A U2C C27U A43C C46U C66U A69G A70G | -0.112 |
| G1A U2G G6U C27U A43C C46U C66U A70U C71U | -0.647 |
| G1A G6U C46U C66U A70G C71U | -0.277 |
| G1A U2C C27U A43C C46U C71U | -0.178 |

| Variant | yeast fitness (ln) |
| --- | --- |
| U2G G6A C27U C66U A70U | -0.0165 |
| U2C G6A C27U A43C C46U C66U A70U | -0.0567 |
| G1A G6U C27U C46U C66U A70G | -0.234 |
| G1A G6A C27U A43C C46U A70G C71U | -0.315 |
| G1A U2C G6U C27U C46U A70U | -0.157 |
| G1A G6U C66A A69G C71U | -0.032 |
| U2G G6U C27U A43C A69G | -0.268 |
| U2C G6U C46U C66A A70G | -0.013 |
| U2C G6A C27U A43C C66A A70U | -0.0983 |
| U2G C27U A43C A70U C71U | -0.235 |
| G6A C27U C46U A70G C71U | -0.206 |
| G6A C46U C66U A69G A70U | -0.202 |
| U2C A43C A70G C71U | -0.0158 |
| U2C G6A A43C C46U A70U C71U | -0.09 |
| U2G G6A C27U A69G A70G | -0.193 |
| G1A U2C A70G C71U | -0.0141 |
| U2C C66A A70U | -0.0514 |
| G1A U2G G6U A43C C66U A70U | -0.284 |
| G1A C27U A43C C66U | -0.242 |
| G1A C27U A43C C46U A69G A70G C71U | -0.336 |
| G6U A43C C66U A70G C71U | -0.392 |
| G1A A43C C46U C66A A69G A70G | -0.169 |
| G1A U2C G6U C66A C71U | -0.115 |
